Assay results published in ChEMBL document CHEMBL1122242, “Phenylenebis(oxy)bis[2,2-dimethylpentanoic acid]s: agents that elevate high-density lipoproteins” (1983).
Values joined by “and” are separate entries in the source; they are usually repeats but may differ in a detail not shown here. Identical values can stand only once.

Assays:
Type in all cases: functional
Rattus norvegicus [1] = assay: Hypolipidemic effects(liver weight) in male rats at 12.50 mg/kg; conditions: dose 12.5 mg/kg
In short: (§1)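 Head-to-head oral dosing at 12.5, 25 and 50 mg/kg daily […] in male rats kept on a high lipid diet, alongside gemfibrozil reference. Plasma lipid fractions and liver weight expressed as % change vs controls.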

Rattus norvegicus [2] = assay: Hypolipidemic effects(liver weight) in male rats at 12.5 mg/kg; in short: as §1
Rattus norvegicus [3] = assay: Hypolipidemic effects(liver weight) in male rats at 25 mg/kg; in short: as §1
Rattus norvegicus [4] = assay: Hypolipidemic effects(liver weight) in male rats at 50 mg/kg; in short: as §1
Rattus norvegicus [5] = assay: Hypolipidemic effects(plasma TG) in male rats at 12.50 mg/kg; conditions: dose 12.5 mg/kg; in short: as §1
Rattus norvegicus [6] = assay: Hypolipidemic effects(plasma TG) in male rats at 50 mg/kg; in short: as §1
Rattus norvegicus [7] = assay: Hypolipidemic effects(plasma TG) in male rats at a dose of 50 mg/kg
In short: (§2)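 Male rats, 10 per group, fed 7 days on chow with 10% fat (5.5% added peanut oil), 1.5% cholesterol and 0.1% cholic acid. Oral gavage on days 4-7 in 4% acacia, usually 50 mg/kg daily. Fasted overnight, killed day 8, atrial blood into EDTA. Plasma cholesterol, TG and HDL cholesterol (after MnCl2/heparin precipitation) by Autoanalyzer. % change vs controls, Student's t test.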

Rattus norvegicus [8] = assay: Hypolipidemic effects(plasma cholesterol) in male rats at 12.50 mg/kg; conditions: dose 12.5 mg/kg; in short: as §1
Rattus norvegicus [9] = assay: Hypolipidemic effects as the ratio of (HDL/LDL) in male rats at dose 12.5 mg/kg.
In short: (§3)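 Male rats on a high lipid diet, dosed orally […] at 12.5, 25 or 50 mg/kg, with gemfibrozil reference. HDL/LDL (VLDL included) ratio from densitometry of polyacrylamide gel electrophoresis patterns of plasma. Expressed as % change vs controls.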

Rattus norvegicus [10] = assay: Hypolipidemic effects as the ratio of (HDL/LDL) in male rats at dose 25 mg/kg.; in short: as §3
Rattus norvegicus [11] = assay: Hypolipidemic effects as the ratio of (HDL/LDL) in male rats at dose 50 mg/kg.; in short: as §3
Rattus norvegicus [12] = assay: Hypolipidemic effects (Low-density lipoprotein (LDL) cholesterol) in male rats at 12.50 mg/kg; conditions: dose 12.5 mg/kg; in short: as §1
Rattus norvegicus [13] = assay: Hypolipidemic effects (Low-density lipoprotein (LDL) cholesterol) in male rats at 50 mg/kg; in short: as §1
Rattus norvegicus [14] = assay: Hypolipidemic effects (Low-density lipoprotein (LDL) cholesterol) in male rats at a dose of 50 mg/kg; Compound was screening orally at 50 mg/Kg; in short: as §2
Rattus norvegicus [15] = assay: Hypolipidemic effects (high-density lipoprotein (HDL) cholesterol) in male rats at 12.50 mg/kg; conditions: dose 12.5 mg/kg; in short: as §1
Rattus norvegicus [16] = assay: Hypolipidemic effects (high-density lipoprotein (HDL) cholesterol) in male rats at 12.5 mg/kg; in short: as §1
Rattus norvegicus [17] = assay: Hypolipidemic effects (high-density lipoprotein (HDL) cholesterol) in male rats at 25 mg/kg; in short: as §1
Rattus norvegicus [18] = assay: Hypolipidemic effects (high-density lipoprotein (HDL) cholesterol) in male rats at 50 mg/kg; in short: as §1
Rattus norvegicus [19] = assay: Hypolipidemic effects(plasma cholesterol) in male rats at 50 mg/kg; in short: as §1
Rattus norvegicus [20] = assay: Hypolipidemic effects(plasma cholesterol) in male rats at a dose of 50 mg/kg; in short: as §2
Rattus norvegicus [21] = assay: Hypolipidemic effects(plasma TG) in male rats at 25 mg/kg; in short: as §1
Rattus norvegicus [22] = assay: Hypolipidemic effects (Low-density lipoprotein (LDL) cholesterol) in male rats at 25 mg/kg; in short: as §1
Rattus norvegicus [23] = assay: Hypolipidemic effects (high-density lipoprotein (HDL) cholesterol) in male rats at a dose of 50 mg/kg; Compound was screening orally at 50 mg/Kg; in short: as §2
Rattus norvegicus [24] = assay: Hypolipidemic effects (high-density lipoprotein (HDL) cholesterol) in male rats at 50 mg/kg; Compound was screening orally at 50 mg/Kg; in short: as §2
Rattus norvegicus [25] = assay: Hypolipidemic effects (Low-density lipoprotein (LDL) cholesterol) in male rats at 50 mg/kg; Compound was screening orally at 50 mg/Kg; in short: as §2
Rattus norvegicus [26] = assay: Hypolipidemic effects(plasma cholesterol) in male rats at 25 mg/kg; in short: as §1
Rattus norvegicus [27] = assay: Hypolipidemic effects (high-density lipoprotein (HDL) cholesterol) in male rats at 50 mg/kg orally; conditions: route oral; in short: as §1
Rattus norvegicus [28] = organism: Rattus norvegicus; assay: Hypolipidemic effects(liver weight) in male rats; in short: as §2
Rattus norvegicus [29] = organism: Rattus norvegicus; assay: Hypolipidemic effects (low-density lipoprotein (LDL) cholesterol) in male rats; in short: as §2
Rattus norvegicus [30] = assay: Hypolipidemic effects(plasma TG) in male rats;Compound was screening orally at 50 mg/Kg; in short: as §2
Rattus norvegicus [31] = assay: Hypolipidemic effects (high-density lipoprotein (HDL) cholesterol) in male rats; Compound was screening orally at 50 mg/Kg; in short: as §2
Rattus norvegicus [32] = assay: Hypolipidemic effects(plasma cholesterol) in male rats;Compound was screening orally at 50 mg/Kg; in short: as §2
Rattus norvegicus [33] = organism: Rattus norvegicus; assay: Hypolipidemic effects(plasma TG) in male rats; in short: as §2
Rattus norvegicus [34] = organism: Rattus norvegicus; assay: Hypolipidemic effects(plasma cholesterol) in male rats; in short: as §2
Rattus norvegicus [35] = assay: Hypolipidemic effects (high-density lipoprotein (HDL) cholesterol) in male rats;Compound was screening orally at 50 mg/Kg; in short: as §2

SMILES: Cc1ccc(C)c(OCCCC(C)(C)C(=O)O)c1 [GEMFIBROZIL]
- Change (Rattus norvegicus [1]): 7%
- Change (Rattus norvegicus [2]): 7% and 4%
- Change (Rattus norvegicus [3]; 25 mg/kg): 10% and 8% and 9% and 11%
- Change (Rattus norvegicus [4]; 50 mg/kg): 17% and 26% and 13%
- Change (Rattus norvegicus [5]): 45%
- Change (Rattus norvegicus [6]; 50 mg/kg): 57% and 69%
- Change (Rattus norvegicus [7]): 233%
- Change (Rattus norvegicus [8]): 0%
- Change (Rattus norvegicus [9]; 12.5 mg/kg): 98% [middle of 5 runs]
- Change (Rattus norvegicus [10]; 25 mg/kg): 214% [middle of 5 runs]
- Change (Rattus norvegicus [11]; 50 mg/kg): 364% and 594% and 405%
- Change (Rattus norvegicus [12]): -16%
- Change (Rattus norvegicus [13]): -42%
- Change (Rattus norvegicus [14]): -32%
- Change (Rattus norvegicus [15]): 134%
- Change (Rattus norvegicus [16]): 88% and 134% and 116% and 133%
- Change (Rattus norvegicus [17]; 25 mg/kg): 215% and 257% and 171% and 236% and 246%
- Change (Rattus norvegicus [18]; 50 mg/kg): 498% and 306%
- Change (Rattus norvegicus [19]; 50 mg/kg): -26% and -29%
- Change (Rattus norvegicus [20]): 0%
- Change (Rattus norvegicus [21]; 25 mg/kg): 64% [middle of 5 runs]
- Change (Rattus norvegicus [22]; 25 mg/kg): -22% [middle of 4 runs]
- Change (Rattus norvegicus [23]): 339%

SMILES: COC(=O)C(C)(C)CCCOc1ccc(OCCCC(C)(C)C(=O)OC)c(C)c1
- Change (Rattus norvegicus [24]): 743%
- Change (Rattus norvegicus [1]): 13%
- Change (Rattus norvegicus [3]): 25%
- Change (Rattus norvegicus [4]): 38%
- Change (Rattus norvegicus [5]): 0%
- Change (Rattus norvegicus [6]): 62%
- Change (Rattus norvegicus [8]): -43%
- Change (Rattus norvegicus [9]): 142%
- Change (Rattus norvegicus [10]): 452%
- Change (Rattus norvegicus [11]): 1009%
- Change (Rattus norvegicus [12]): -54%
- Change (Rattus norvegicus [25]): -71%
- Change (Rattus norvegicus [15]): 102%
- Change (Rattus norvegicus [17]): 269%
- Change (Rattus norvegicus [26]): -41%
- Change (Rattus norvegicus [19]): -37%
- Change (Rattus norvegicus [21]): 0%
- Change (Rattus norvegicus [22]): -65%

SMILES: CC(C)(CCCCOc1ccc(OCCCCC(C)(C)C(=O)O)cc1)C(=O)O
- Change (Rattus norvegicus [27]): 1477%
- Change (Rattus norvegicus [1]): 4%
- Change (Rattus norvegicus [3]): 14%
- Change (Rattus norvegicus [4]): 36%
- Change (Rattus norvegicus [5]): -16%
- Change (Rattus norvegicus [6]): -20%
- Change (Rattus norvegicus [8]): -33%
- Change (Rattus norvegicus [9]): 180%
- Change (Rattus norvegicus [10]): 339%
- Change (Rattus norvegicus [11]): 1722%
- Change (Rattus norvegicus [12]): -40%
- Change (Rattus norvegicus [15]): 81%
- Change (Rattus norvegicus [17]): 227%
- Change (Rattus norvegicus [18]): 1477%
- Change (Rattus norvegicus [26]): -35%
- Change (Rattus norvegicus [19]): 0%
- Change (Rattus norvegicus [21]): 0%
- Change (Rattus norvegicus [22]): -50%

SMILES: CC(C)(CCCOc1ccc(OCCCC(C)(C)C(=O)O)c(Cl)c1)C(=O)O
- Change (Rattus norvegicus [24]): 753%
- Change (Rattus norvegicus [1]): 8%
- Change (Rattus norvegicus [3]): 18%
- Change (Rattus norvegicus [4]): 38%
- Change (Rattus norvegicus [5]): -28%
- Change (Rattus norvegicus [6]): 0%
- Change (Rattus norvegicus [8]): -65%
- Change (Rattus norvegicus [9]): 242%
- Change (Rattus norvegicus [10]): 493%
- Change (Rattus norvegicus [11]): 1445%
- Change (Rattus norvegicus [12]): -74%
- Change (Rattus norvegicus [13]): -62%
- Change (Rattus norvegicus [25]): -62%
- Change (Rattus norvegicus [15]): 94%
- Change (Rattus norvegicus [17]): 206%
- Change (Rattus norvegicus [18]): 753%
- Change (Rattus norvegicus [26]): -60%
- Change (Rattus norvegicus [19]): -53%
- Change (Rattus norvegicus [21]): -31%
- Change (Rattus norvegicus [22]): -77%

SMILES: CC(C)(CCCOc1ccc(SCCCC(C)(C)C(=O)O)cc1)C(=O)O
- Change (Rattus norvegicus [28]): 18%
- Change (Rattus norvegicus [1]): 0%
- Change (Rattus norvegicus [3]): 6%
- Change (Rattus norvegicus [29]): -51%
- Change (Rattus norvegicus [5]): 0%
- Change (Rattus norvegicus [30]): -40%
- Change (Rattus norvegicus [8]): -19%
- Change (Rattus norvegicus [9]): 101%
- Change (Rattus norvegicus [10]): 302%
- Change (Rattus norvegicus [11]): 785%
- Change (Rattus norvegicus [12]): -25%
- Change (Rattus norvegicus [31]): 628%
- Change (Rattus norvegicus [15]): 74%
- Change (Rattus norvegicus [17]): 232%
- Change (Rattus norvegicus [26]): -22%
- Change (Rattus norvegicus [32]): -44%
- Change (Rattus norvegicus [21]): 37%
- Change (Rattus norvegicus [22]): -40%

SMILES: COC(=O)C(C)(C)CCCOc1cccc(OC)c1OCCCC(C)(C)C(=O)OC
- Change (Rattus norvegicus [28]): 0%
- Change (Rattus norvegicus [29]): 0%
- Change (Rattus norvegicus [33]): 0%
- Change (Rattus norvegicus [34]): 0%
- Change (Rattus norvegicus [35]): 0%

SMILES: CC(C)(CCCOc1ccc(OCCCC(C)(C)C(=O)O)c(-c2ccccc2)c1)C(=O)O
- Change (Rattus norvegicus [24]): 1410%
- Change (Rattus norvegicus [1]): 13%
- Change (Rattus norvegicus [3]): 22%
- Change (Rattus norvegicus [4]): 34%
- Change (Rattus norvegicus [5]): 32%
- Change (Rattus norvegicus [6]): 31%
- Change (Rattus norvegicus [8]): -53%
- Change (Rattus norvegicus [9]): 945%
- Change (Rattus norvegicus [10]): 1798%
- Change (Rattus norvegicus [11]): 2432%
- Change (Rattus norvegicus [12]): -78%
- Change (Rattus norvegicus [25]): -85%
- Change (Rattus norvegicus [15]): 518%
- Change (Rattus norvegicus [17]): 741%
- Change (Rattus norvegicus [26]): -52%
- Change (Rattus norvegicus [19]): -27%
- Change (Rattus norvegicus [21]): 82%
- Change (Rattus norvegicus [22]): -72%
